Legend:
T98 cells = experiment: PrestoBlue dose–response cell viability assay, 5 d; type: cell-based, human; conditions: T98 versus U87 and bEnd.3, 3-point screen
U87 cells = experiment: PrestoBlue dose–response cell viability assay, 5 d; type: cell-based, human; conditions: U87, 3-point screen
LCK = LCK (Homo sapiens, UniProt P06239); experiment: Z′-LYTE kinase inhibition; type: biochemical; conditions: 3-point dose–response (0.1, 1, 10 μM), ATP Km app
In short: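 Z′-LYTE FRET assay: a peptide substrate tagged with a FRET pair, with protease cleavage distinguishing phospho from non-phospho peptide, read ratiometrically. Wild-type kinase was tested at 0.1, 1 and 10 μM in duplicate, with 1% DMSO and ATP at apparent Km. 100% inhibition was set without ATP; 0% used a synthetically phosphorylated substrate peptide. IC50 came from the dose-response curve.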

[1] = system: U87, T98 and bEnd.3 cells; experiment: PrestoBlue cell viability screen, cell line not given; type: cell-based; conditions: BEND3, 120 h
In short: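 bEnd.3 cells, grown in DMEM with 10% FBS and 2 mM L-glutamine, seeded at 1 × 10^4 per well. After 48 h at 37 °C/5% CO2 the medium was replaced and 20× compound dilutions in DMEM added (3–30 μM 3-point or 0.03–30 μM semi-log 7-point). DMSO 0.1% v/v served as untreated control. After 5 d, PrestoBlue was added for 60–90 min (ex 540/em 590 nm). EC50 came from a four-parameter logistic fit, minimum constrained to zero, normalised to untreated cells.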

Chain of LCK (P06239 whole entry): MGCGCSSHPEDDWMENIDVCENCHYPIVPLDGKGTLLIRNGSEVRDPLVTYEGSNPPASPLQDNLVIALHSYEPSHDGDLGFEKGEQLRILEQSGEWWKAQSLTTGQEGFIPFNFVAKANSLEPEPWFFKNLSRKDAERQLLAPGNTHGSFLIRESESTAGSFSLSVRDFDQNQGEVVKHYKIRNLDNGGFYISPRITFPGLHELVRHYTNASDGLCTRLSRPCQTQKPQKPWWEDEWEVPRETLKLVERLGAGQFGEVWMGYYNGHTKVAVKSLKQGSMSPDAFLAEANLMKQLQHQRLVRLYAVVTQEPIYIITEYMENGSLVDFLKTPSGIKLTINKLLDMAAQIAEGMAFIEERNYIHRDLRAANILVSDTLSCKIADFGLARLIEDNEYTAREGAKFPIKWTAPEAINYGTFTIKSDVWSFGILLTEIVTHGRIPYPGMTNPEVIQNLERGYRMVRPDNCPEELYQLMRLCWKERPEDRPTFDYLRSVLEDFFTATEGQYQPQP

| Compound | antiproliferative selectivity profile (T98 cells) | also measured |
| --- | --- | --- |
| CCOC(=O)C1CCN(CC#Cc2nn(CC3CCCC3)c3nc(NC)ncc23)CC1 [B22] | selective antiproliferative profile against the T98 cell line | – |
| Cn1nnc2c(C(N)=O)ncn2c1=O [TMZ, temozolomide] | – | antiproliferative activity (U87 cells): some level of antiproliferative activity |
| CNc1ncc2c(C#CCN3CCCCCC3)nn(CC3CCCC3)c2n1 [B21] | selective antiproliferative profile against the T98 cell line | – |
| CN(C)C1CCN(CC#Cc2nn(C3CCCC3)c3nc(NCc4ccccc4)ncc23)C1 (stereo not shown) [B58, N-Benzyl-1-cyclopentyl-3-(3-(3-(dimethylamino)pyrrolidine-1-yl)prop-1-yn-1-yl)-1H-pyrazolo[3,4-d]pyrimidin-6-amine] | – | IC50 (LCK): 2270 nM |
| CNc1ncc2c(C#CCN3CCC(NC(C)=O)CC3)nn(CC3CCCC3)c2n1 [B16] | selective antiproliferative profile against the T98 cell line | – |
| CCOC(=O)N1CCN(CC#Cc2nn(CC3CCCC3)c3nc(NC)ncc23)CC1 [B23] | selective antiproliferative profile against the T98 cell line | – |
| CC1CCN(CC#Cc2nn(CC3CCCC3)c3ncnc(N)c23)CC1 [A3] | – | EC50 [1]: < 30 µM |

From article PMC10718585 (RSC Medicinal Chemistry, 2023)
